Key:
[1] = assay type: in vivo
[2] = Plasma pharmacokinetics of CUDC-101 and metabolite in patients; assay type: in vivo, human; conditions: for AUC(0-t) / Cmax / Tmax / Vd / clearance / half-life: human, iv
locally advanced HNSCC = test: Response evaluation; assay type: in vivo, human
Method in brief: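 Test compound was infused IV over 1 h, Mon/Wed/Fri, for one week before radiation and then through weeks 1–7. Cisplatin 100 mg/m2 was given on days 2, 23 and 44 (adjustable to 40 mg/m2/week), never on the same day. IMRT delivered 70 Gy in 2 Gy daily fractions to gross disease and 56 Gy in 1.6 Gy fractions to the elective neck. Response was scored by RECIST 1.1 plus site-investigator overall assessment from imaging, PET/CT 12 weeks post-therapy, examination and histology.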

EGFR = test: IHC of phosphorylated EGFR in paired tumor biopsies; assay type: in vivo, human; conditions: 2 pairs, 275 mg/m^2
Method in brief: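 Post-dose tumour biopsies were taken 60±30 min after the end of a 1-h IV infusion of test compound on day −5 or −3, and paired with pre-treatment archival tumour. Staining was done on 5-μm paraffin sections. Antigen retrieval used 10mM Tris, 1mM EDTA, 0.05% Tween 20, pH 9.0, at 95°C for 10 min then 90°C for 5 min. Primary antibody was anti-pEGFR Y1068.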

[3] = monotherapy; cited from earlier work
[4] = test system: HPV-negative head and neck cancer cell lines; conditions: cited from earlier work
Akt = conditions: compared with erlotinib or SAHA alone; cited from earlier work

Question: For `C#Cc1cccc(Nc2ncnc3cc(OC)c(OCCCCCCC(=O)NO)cc23)c1` [CUDC-101, 7-(4-(3-ethylnylphenylamino)-7-methoxyquinazolin-6-yloxy)-N-hydroxyheptanamide], which “Single adverse event (discontinuation) at dose level 1” value ([1]; human, in vivo, 1 week) is on record?
Answer: grade 2 joint pain and myalgia

Question: What about the “Patients who experienced a serious adverse event (SAE)” value ([1]; human, in vivo, 8 weeks) of the same compound?
Answer: 7

Question: And the “Patients who experienced at least one AE” value ([1]; in vivo)?
Answer: All patients

Question: And the “Patients with an SAE considered related to any agent” value ([1]; in vivo)?
Answer: Five

Question: What about the “Dose dependent increase in exposure or peak concentration” value ([2]; 225 vs 275 mg/m^2) of the same compound?
Answer: no clear dose dependent increase

Question: What about the “Accumulation with this dosing regimen” value ([2]; IV 3 times per week, days −7 to 43) of the same compound?
Answer: low probability of accumulation

Question: What about the AUC(0-t) ([2]; plasma, 225 mg/m2) of the same compound?
Answer: 9920 ng·h/mL

Question: And the Cmax ([2]; plasma, 225 mg/m2)?
Answer: 13100 ng/mL

Question: And the Tmax ([2]; plasma, 225 mg/m2)?
Answer: 0.542 h

Question: And the Vd ([2]; plasma, 225 mg/m2)?
Answer: 26.6 L

Question: What about the clearance ([2]; plasma, 225 mg/m2) of the same compound?
Answer: 938 mL/min

Question: And the half-life ([2]; plasma, 225 mg/m2)?
Answer: 2.83 h

Question: And the AUC(0-t) ([2]; plasma, 225 mg/m^2)?
Answer: 7110 ng·h/mL

Question: And the Cmax ([2]; plasma, 225 mg/m^2)?
Answer: 8890 ng/mL

Question: What about the Tmax ([2]; plasma, 225 mg/m^2) of the same compound?
Answer: 1.25 h

Question: What about the Vd ([2]; plasma, 225 mg/m^2) of the same compound?
Answer: 54.4 L

Question: And the clearance ([2]; plasma, 225 mg/m^2)?
Answer: 895 mL/min

Question: And the half-life ([2]; plasma, 225 mg/m^2)?
Answer: 3.91 h

Question: And the AUC(0-t) ([2]; plasma, 275 mg/m2)?
Answer: 8000 ng·h/mL

Question: And the Cmax ([2]; plasma, 275 mg/m2)?
Answer: 7890 ng/mL

Question: What about the Tmax ([2]; plasma, 275 mg/m2) of the same compound?
Answer: 0.5 h

Question: What about the Vd ([2]; plasma, 275 mg/m2) of the same compound?
Answer: 42.3 L

Question: And the clearance ([2]; plasma, 275 mg/m2)?
Answer: 1060 mL/min

Question: And the half-life ([2]; plasma, 275 mg/m2)?
Answer: 2.88 h

Question: And the AUC(0-t) ([2]; plasma, 275 mg/m^2)?
Answer: 7770 ng·h/mL

Question: And the Cmax ([2]; plasma, 275 mg/m^2)?
Answer: 7820 ng/mL

Question: What about the Tmax ([2]; plasma, 275 mg/m^2) of the same compound?
Answer: 0.742 h

Question: What about the Vd ([2]; plasma, 275 mg/m^2) of the same compound?
Answer: 76 L

Question: And the clearance ([2]; plasma, 275 mg/m^2)?
Answer: 1020 mL/min

Question: What about the half-life ([2]; plasma, 275 mg/m^2) of the same compound?
Answer: 6.41 h

Question: What about the “Peak concentrations and exposure between days −7 and 43” value ([2]; plasma, IV 3 times per week) of the same compound?
Answer: similar

Question: And the “Exposure to the parent compound compared to its metabolite” value ([2]; plasma, all subjects)?
Answer: greater in all subjects

Question: And the “Post-treatment clinical assessment: stable, patients (%)” value (locally advanced HNSCC; 11 patients, combination with cisplatin and radiation)?
Answer: 4 (37%)

Question: And the Patients progression free (locally advanced HNSCC; median of 1.47 (0.68 – 2.3) years of follow-up)?
Answer: 90%

Question: What about the “Phosphorylation of EGFR (Y1068 and Y1173) in tumor biopsies” value (EGFR) of the same compound?
Answer: trend of EGFR inhibition

Question: And the “MTD as a single agent” value [3]?
Answer: 275 mg/m^2

Question: What about the “Activity in HPV-negative head and neck cancer cell lines” value [4] of the same compound?
Answer: has activity

Question: And the “Phosphorylation of Akt” value (Akt)?
Answer: reduced phosphorylation of Akt

Question: With `N.N.[Cl][Pt][Cl]` [Cisplatin, reference compound] as the compound, how does the “SAE: Failure to thrive” value ([1]; Dose Level 1, 225 mg/m^2 CUDC-101, agent Cisplatin/Radiation) read?
Answer: 1 (25%)
